Data reported in ChEMBL document CHEMBL4152363, “Andrographolide derivative as STAT3 inhibitor that protects acute liver damage in mice” (Bioorg Med Chem, 2018).
pEC50, pIC50: −log10 of the molar value. Activity calls are given as the source filed them. No cut-off for these calls is given here.

Experiments:
[1] = biological target: T1, Signal transducer and activator of transcription 3 (Homo sapiens, UniProt P40763); experiment: Inhibition of IFNgamma-stimulated STAT3 activation in human AD293 cells incubated with IFNgamma for 16 hrs followed by compound addition measured after 24 hrs by luciferase reporter gene assay; assay type: cell-based
T1 sequence (P40763 whole entry): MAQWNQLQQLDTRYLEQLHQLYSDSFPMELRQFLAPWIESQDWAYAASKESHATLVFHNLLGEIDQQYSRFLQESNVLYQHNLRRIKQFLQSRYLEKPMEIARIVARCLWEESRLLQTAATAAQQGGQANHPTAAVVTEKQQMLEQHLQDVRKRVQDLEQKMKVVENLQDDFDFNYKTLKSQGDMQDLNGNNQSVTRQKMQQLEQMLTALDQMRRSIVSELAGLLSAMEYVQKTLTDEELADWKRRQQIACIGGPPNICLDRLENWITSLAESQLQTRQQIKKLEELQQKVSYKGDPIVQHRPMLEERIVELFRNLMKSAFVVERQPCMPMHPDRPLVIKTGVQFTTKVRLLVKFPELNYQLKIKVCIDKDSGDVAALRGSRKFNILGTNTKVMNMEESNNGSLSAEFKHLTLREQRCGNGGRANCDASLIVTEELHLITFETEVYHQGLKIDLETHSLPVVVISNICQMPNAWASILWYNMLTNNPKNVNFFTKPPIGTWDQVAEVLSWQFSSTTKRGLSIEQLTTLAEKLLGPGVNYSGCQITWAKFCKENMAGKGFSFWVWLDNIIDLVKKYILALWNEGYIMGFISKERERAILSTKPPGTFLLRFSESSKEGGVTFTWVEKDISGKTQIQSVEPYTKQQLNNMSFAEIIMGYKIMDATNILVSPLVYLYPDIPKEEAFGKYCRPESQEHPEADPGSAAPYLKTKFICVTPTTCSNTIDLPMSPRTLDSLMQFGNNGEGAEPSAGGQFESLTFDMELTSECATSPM
How it was run: (§1)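 AD-293 or HeLa cells in DMEM/10% FBS stimulated with 20 pg/mL IFN-γ; compound treatment 24 h; luciferase activity measured in cell extracts; EC50 derived.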

[2] = biological target: T1, Signal transducer and activator of transcription 3; experiment: Inhibition of IL-6 stimulated STAT3 activation in human AD293 cells incubated with IL-6 for 16 hrs followed by compound addition measured after 6 hrs by luciferase reporter gene assay; assay type: cell-based
How it was run: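 AD-293 cells stimulated with 2.5 μg/mL IL-6; compound treatment 6 h; luciferase activity read from cell extracts; EC50 derived.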

[3] = biological target: T1, Signal transducer and activator of transcription 3; experiment: Inhibition of […] activation in human AD293 cells incubated […] for 16 hrs followed by compound addition measured after 4 hrs by luciferase reporter gene assay; assay type: cell-based
[4] = system: AD293; experiment: Cytotoxicity against human AD293 cells; assay type: cell-based; conditions: ad293
How it was run: (§2)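 AD-293 or HeLa cells grown in high-glucose DMEM with 10% FBS and 1% penicillin-streptomycin; compound exposure 24 h; cytotoxicity reported as CC10.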

[5] = biological target: T1, Signal transducer and activator of transcription 3; experiment: Inhibition of IFNgamma-stimulated STAT3 activation in human HeLa cells incubated with IFNgamma for 16 hrs followed by compound addition measured after 24 hrs by luciferase reporter gene assay; assay type: cell-based; how it was run: as §1
[6] = biological target: T1, Signal transducer and activator of transcription 3; experiment: Inhibition of […] activation in human HeLa cells incubated […] for 16 hrs followed by compound addition measured after 4 hrs by luciferase reporter gene assay; assay type: cell-based
How it was run: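 NF-κB pathway in AD-293 or HeLa cells stimulated with 50 ng/mL TNF-α; compound treatment 4 h; luciferase activity read from cell extracts; EC50 derived.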

[7] = system: HeLa; experiment: Cytotoxicity against human HeLa cells; assay type: cell-based; how it was run: as §2
[8] = biological target: T2, Signal transducer and activator of transcription 1-alpha/beta (Homo sapiens) (UniProt P42224); experiment: Inhibition of IFNgamma-stimulated STAT1 phosphorylation at Tyr701 residues in human AD293 cell lysates incubated with IFNgamma followed by compound addition at 10 uM by Western blot analysis
T2 sequence (whole entry): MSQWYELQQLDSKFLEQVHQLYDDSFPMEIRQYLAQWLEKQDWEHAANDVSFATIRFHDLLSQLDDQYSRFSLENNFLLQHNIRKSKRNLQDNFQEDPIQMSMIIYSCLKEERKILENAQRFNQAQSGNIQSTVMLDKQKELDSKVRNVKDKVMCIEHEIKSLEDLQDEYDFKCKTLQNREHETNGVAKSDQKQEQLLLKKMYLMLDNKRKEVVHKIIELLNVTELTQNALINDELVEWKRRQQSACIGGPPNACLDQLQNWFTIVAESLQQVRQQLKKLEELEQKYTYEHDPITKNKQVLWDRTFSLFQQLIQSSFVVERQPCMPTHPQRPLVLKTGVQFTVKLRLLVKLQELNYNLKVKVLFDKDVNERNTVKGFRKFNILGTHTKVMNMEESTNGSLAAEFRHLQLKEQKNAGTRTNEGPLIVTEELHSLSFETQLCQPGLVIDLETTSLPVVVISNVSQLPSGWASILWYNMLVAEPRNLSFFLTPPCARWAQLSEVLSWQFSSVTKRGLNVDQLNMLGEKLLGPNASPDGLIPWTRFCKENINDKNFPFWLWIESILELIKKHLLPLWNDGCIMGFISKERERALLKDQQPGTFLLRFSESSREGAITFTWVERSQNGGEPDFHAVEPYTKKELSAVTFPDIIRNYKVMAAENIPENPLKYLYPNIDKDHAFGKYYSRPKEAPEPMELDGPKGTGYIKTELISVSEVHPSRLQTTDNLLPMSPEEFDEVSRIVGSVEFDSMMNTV
How it was run: (§3)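 AD-293 cells treated with 1 μg/mL IFN-γ alone or with compounds at 10 μM; phospho- and total STAT1 and STAT3 assessed by western blot; representative of at least three independent experiments.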

[9] = biological target: T1, Signal transducer and activator of transcription 3; experiment: Inhibition of IFNgamma-stimulated STAT3 phosphorylation at Tyr705 residues in human AD293 cell lysates incubated with IFNgamma followed by compound addition at 10 uM by Western blot analysis; how it was run: as §3
[10] = biological target: T1, Signal transducer and activator of transcription 3; experiment: Inhibition of IFNgamma-stimulated GFP/FLAG-tagged STAT3 dimerization in human AD293 cells incubated for 6 hrs by Western blot analysis; assay type: cell-based
How it was run: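 AD-293 cells co-transfected 48 h with GFP- and FLAG-tagged STAT3 plasmids, then IFN-γ with or without compound for 6 h; 100 μg lysate (RIPA) immunoprecipitated with anti-FLAG and protein G beads; blots probed for GFP and FLAG, chemiluminescent detection.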

| SMILES | pEC50 [1] | pEC50 [2] | pEC50 [3] | pEC50 [5] | pEC50 [6] | inhibition [8] | inhibition [9] | pIC50 [10] | CC10 [4] | CC10 [7] |
| --- | --- | --- | --- | --- | --- | --- | --- | --- | --- | --- |
| C=C1CC[C@@H]2[C@](C)(CO)[C@H](O)CC[C@@]2(C)[C@@H]1C/C=C1/C(=O)OC[C@H]1O[Si](C)(C)C(C)(C)C | 5.25 | 4.98 | < 5.00 | 5.18 | < 5.00 | inactive | inactive |  | > 10 µM | > 10 µM |
| Cc1ccc(S(=O)(=O)OCC(=O)Nc2ccc(C(=O)O)cc2)cc1 |  |  |  |  |  |  |  | 4.07 |  |  |
| CC(C)(C)[Si](C)(C)O[C@@H]1CC[C@]2(C)[C@H](CC[C@@]3(CO3)[C@H]2C/C=C2/C(=O)OC[C@H]2O)[C@]1(C)CO | 5.27 | 5.38 | < 5.00 | 5.21 | < 5.00 | inactive | inactive |  | > 10 µM | > 10 µM |

Second part, led by results:

| pEC50 [1] | pEC50 [2] | pEC50 [3] | pEC50 [5] | pEC50 [6] | inhibition [8] | inhibition [9] | pIC50 [10] | SMILES | CC10 [4] | CC10 [7] |
| --- | --- | --- | --- | --- | --- | --- | --- | --- | --- | --- |
| 5.30 | < 5.00 | < 5.00 | 5.24 | < 5.00 | inactive | inactive |  | C=C1CC[C@@H]2[C@](C)(CO[Si](C)(C)C(C)(C)C)[C@H](OC(C)=O)CC[C@@]2(C)[C@@H]1C/C=C1/C(=O)OC[C@H]1OC(C)=O | > 10 µM | > 10 µM |
| 5.27 | < 5.00 | < 5.00 | 5.08 | < 5.00 | inactive | inactive |  | CC(C)(C)[Si](C)(C)O[C@@H]1CC[C@]2(C)[C@H](CC[C@]3(CO3)[C@H]2C/C=C2/C(=O)OC[C@H]2O)[C@]1(C)CO | > 10 µM | > 10 µM |
